From ChEMBL document CHEMBL1140949, “Synthesis and evaluation of vancomycin aglycon analogues that bear modifications in the N-terminal D-leucyl amino acid” (2009) come the findings set out here.

≈ marks a conversion by molar mass, not a printed value.

One experiment relates to Staphylococcus aureus. The experiment can be described thus: Antimicrobial activity against vancomycin-sensitive Staphylococcus aureus ATCC 25923 after 24 hrs by microtiter plate based antimicrobial assay. The format is functional. To be noted: ATCC 25923, 24 h. In outline: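 Microtiter plate broth assay against vancomycin-sensitive S. aureus ATCC 25923. Unstable hydrazine-bearing analogues were tested within one day of freeing the hydrazine. They were used as crude deprotected material without reverse-phase HPLC purification, because purification caused decomposition.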

The next experiment deals with Enterococcus faecalis. The experiment can be described thus: Antimicrobial activity against vancomycin-resistant Enterococcus faecalis BM4166 after 24 hrs by microtiter plate based antimicrobial assay. The format is functional. In short, it runs like this: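 VanA-type vancomycin-resistant E. faecalis BM4166, with inducible resistance that switches cell-wall precursors from D-Ala-D-Ala to D-Ala-D-Lac on glycopeptide exposure. MIC measured in a microtiter plate format. Unstable hydrazine analogues were assayed within one day of deprotection, as crude material without HPLC purification.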

By MIC is commonly meant the least concentration at which growth counts as inhibited. As to `CCNC(=O)Nc1cccc(C[C@@H](NC)C(=O)N[C@H]2C(=O)N[C@@H](CC(N)=O)C(=O)N[C@H]3C(=O)N[C@H]4C(=O)N[C@H](C(=O)N[C@H](C(=O)O)c5cc(O)cc(O)c5-c5cc4ccc5O)[C@H](O)c4ccc(c(Cl)c4)Oc4cc3cc(c4O)Oc3ccc(cc3Cl)[C@H]2O)c1.O=C(O)C(F)(F)F`, the figures for the minimal inhibitory concentration (MIC) in the experiment with Staphylococcus aureus and against Enterococcus faecalis were 31 µg/mL and 640 µg/mL, respectively.
For `CN[C@H](CO)C(=O)N[C@H]1C(=O)N[C@@H](CC(N)=O)C(=O)N[C@H]2C(=O)N[C@H]3C(=O)N[C@H](C(=O)N[C@H](C(=O)O)c4cc(O)cc(O)c4-c4cc3ccc4O)[C@H](O)c3ccc(c(Cl)c3)Oc3cc2cc(c3O)Oc2ccc(cc2Cl)[C@H]1O.O=C(O)C(F)(F)F`, in that order: 40 µg/mL and 800 µg/mL.
For `CN[C@H](Cc1cccc(NN)c1)C(=O)N[C@H]1C(=O)N[C@@H](CC(N)=O)C(=O)N[C@H]2C(=O)N[C@H]3C(=O)N[C@H](C(=O)N[C@H](C(=O)O)c4cc(O)cc(O)c4-c4cc3ccc4O)[C@H](O)c3ccc(c(Cl)c3)Oc3cc2cc(c3O)Oc2ccc(cc2Cl)[C@H]1O.O=C(O)C(F)(F)F`, in that order: 10 µg/mL and 320 µg/mL.
The matching figures for `CN[C@H](Cc1cccc(NC(=N)N)c1)C(=O)N[C@H]1C(=O)N[C@@H](CC(N)=O)C(=O)N[C@H]2C(=O)N[C@H]3C(=O)N[C@H](C(=O)N[C@H](C(=O)O)c4cc(O)cc(O)c4-c4cc3ccc4O)[C@H](O)c3ccc(c(Cl)c3)Oc3cc2cc(c3O)Oc2ccc(cc2Cl)[C@H]1O.O=C(O)C(F)(F)F`: 10 µg/mL and 320 µg/mL.
As for `CN[C@H](Cc1cccc(N)c1)C(=O)N[C@H]1C(=O)N[C@@H](CC(N)=O)C(=O)N[C@H]2C(=O)N[C@H]3C(=O)N[C@H](C(=O)N[C@H](C(=O)O)c4cc(O)cc(O)c4-c4cc3ccc4O)[C@H](O)c3ccc(c(Cl)c3)Oc3cc2cc(c3O)Oc2ccc(cc2Cl)[C@H]1O.O=C(O)C(F)(F)F`, the results for the MIC against Staphylococcus aureus and against Enterococcus faecalis were 20 µg/mL and 320 µg/mL, respectively.
For `CN[C@H](COC(C)(C)C)C(=O)N[C@H]1C(=O)N[C@@H](CC(N)=O)C(=O)N[C@H]2C(=O)N[C@H]3C(=O)N[C@H](C(=O)N[C@H](C(=O)O)c4cc(O)cc(O)c4-c4cc3ccc4O)[C@H](O)c3ccc(c(Cl)c3)Oc3cc2cc(c3O)Oc2ccc(cc2Cl)[C@H]1O.O=C(O)C(F)(F)F`, in that order: 20 µg/mL and 320 µg/mL.
The matching figures for `CN[C@H](Cc1cccc(CNN)c1)C(=O)N[C@H]1C(=O)N[C@@H](CC(N)=O)C(=O)N[C@H]2C(=O)N[C@H]3C(=O)N[C@H](C(=O)N[C@H](C(=O)O)c4cc(O)cc(O)c4-c4cc3ccc4O)[C@H](O)c3ccc(c(Cl)c3)Oc3cc2cc(c3O)Oc2ccc(cc2Cl)[C@H]1O.O=C(O)C(F)(F)F`: 1.25 µg/mL and 170 µg/mL.
The matching figures for `CN[C@H](CC(C)C)C(=O)N[C@H]1C(=O)N[C@@H](CC(N)=O)C(=O)N[C@H]2C(=O)N[C@H]3C(=O)N[C@H](C(=O)N[C@H](C(=O)O)c4cc(O)cc(O)c4-c4cc3ccc4O)[C@H](O)c3ccc(c(Cl)c3)Oc3cc2cc(c3O[C@@H]2O[C@H](CO)[C@@H](O)[C@H](O)[C@H]2O[C@H]2C[C@](C)(N)[C@H](O)[C@H](C)O2)Oc2ccc(cc2Cl)[C@H]1O` [VANCOMYCIN]: 1.25 µg/mL (≈ 0.863 µM) and 2000 µg/mL (≈ 1380 µM).
As for `CN[C@H](CCNN)C(=O)N[C@H]1C(=O)N[C@@H](CC(N)=O)C(=O)N[C@H]2C(=O)N[C@H]3C(=O)N[C@H](C(=O)N[C@H](C(=O)O)c4cc(O)cc(O)c4-c4cc3ccc4O)[C@H](O)c3ccc(c(Cl)c3)Oc3cc2cc(c3O)Oc2ccc(cc2Cl)[C@H]1O.O=C(O)C(F)(F)F`, the minimum inhibitory concentration (MIC) is 10 µg/mL against Staphylococcus aureus and more than 400 µg/mL against Enterococcus faecalis.
Take `CN[C@@H](C(=O)N[C@H]1C(=O)N[C@@H](CC(N)=O)C(=O)N[C@H]2C(=O)N[C@H]3C(=O)N[C@H](C(=O)N[C@H](C(=O)O)c4cc(O)cc(O)c4-c4cc3ccc4O)[C@H](O)c3ccc(c(Cl)c3)Oc3cc2cc(c3O)Oc2ccc(cc2Cl)[C@H]1O)[C@H](C)O.O=C(O)C(F)(F)F`: the figures for the MIC in the experiment with Staphylococcus aureus and against Enterococcus faecalis were 40 µg/mL and 800 µg/mL, respectively.
As for `CN[C@H](Cc1cccc(CN)c1)C(=O)N[C@H]1C(=O)N[C@@H](CC(N)=O)C(=O)N[C@H]2C(=O)N[C@H]3C(=O)N[C@H](C(=O)N[C@H](C(=O)O)c4cc(O)cc(O)c4-c4cc3ccc4O)[C@H](O)c3ccc(c(Cl)c3)Oc3cc2cc(c3O)Oc2ccc(cc2Cl)[C@H]1O.O=C(O)C(F)(F)F`, the MIC is more than 10 µg/mL with Staphylococcus aureus and 640 µg/mL against Enterococcus faecalis.
The matching figures for `CN[C@H](CC(C)C)C(=O)N[C@H]1C(=O)N[C@@H](CC(N)=O)C(=O)N[C@H]2C(=O)N[C@H]3C(=O)N[C@H](C(=O)N[C@H](C(=O)O)c4cc(O)cc(O)c4-c4cc3ccc4O)[C@H](O)c3ccc(c(Cl)c3)Oc3cc2cc(c3O)Oc2ccc(cc2Cl)[C@H]1O` [VANCOMYCIN AGLYCON]: 0.625 µg/mL (≈ 0.546 µM) and 640 µg/mL (≈ 559 µM).
